ChEMBL document CHEMBL4251712, “Mbandakamine-Type Naphthylisoquinoline Dimers and Related Alkaloids from the Central African Liana Ancistrocladus ealaensis with Antiparasitic and Antileukemic Activities” (J Nat Prod, 2018)
Calls of active or inactive are those of the source. No cut-off for these calls is given here.

Key:
Plasmodium falciparum [1] = experiment: Antiplasmodial activity against chloroquine-sensitive Plasmodium falciparum NF54 assessed as reduction in [3H]-hypoxanthine incorporation pretreated for 48 hrs followed by [3H]-hypoxanthine addition measured after 24 hrs by liquid scintillation counting method; format: functional, organism-based
Plasmodium falciparum [2] = experiment: Antiplasmodial activity against chloroquine and pyrimethamine-resistant Plasmodium falciparum K1 assessed as reduction in [3H]-hypoxanthine incorporation pretreated for 48 hrs followed by [3H]-hypoxanthine addition measured after 24 hrs by liquid scintillation counting method; format: functional, organism-based
Procedure, shortened: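 IC50 against the K1 strain taken as the mean of two independent assays, with individual values differing by a factor of less than 2.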

Trypanosoma cruzi = experiment: […] activity against Trypanosoma cruzi Tulahuen C4 infected in rat L6 cells after 96 hrs by CPRG/Nonidet reagent based photometric analysis; format: functional, organism-based; conditions: for IC50: Tulahuen C4, L6, 96 h
Procedure, shortened: (§1)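 IC50 values are means of two independent assays, individual values differing by less than a factor of 2.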

[3] = test system: Trypanosoma brucei rhodesiense; experiment: […] activity against Trypanosoma brucei rhodesiense STIB 900 trypomastigote after 72 hrs by Alamar blue assay; format: functional, organism-based; conditions: for IC50: STIB 900, 72 h; procedure, shortened: as §1
Leishmania donovani = experiment: […] activity against Leishmania donovani MHOM-ET-67/L82 axenic amastigotes after 72 hrs by Alamar blue assay; format: functional, organism-based; conditions: for IC50: MHOM-ET-67/L82, 72 h; procedure, shortened: as §1
L6 = experiment: Cytotoxicity against rat L6 cells after 72 hrs by Alamar blue assay; format: cell-based; conditions: L6, 72 h; procedure, shortened: as §1
[4] = Selectivity index, ratio of IC50 for rat L6 cells to IC50 for chloroquine-sensitive Plasmodium falciparum NF54; format: toxicity; conditions: read-out: Ratio IC50
Procedure, shortened: (§2)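 Selectivity index is the L6-cell IC50 divided by the P. falciparum IC50 for the matching strain (K1 or NF54). Each IC50 is the mean of two independent assays, with individual values differing by a factor of less than 2.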

[5] = Selectivity index, ratio of IC50 for rat L6 cells to IC50 for chloroquine and pyrimethamine-resistant Plasmodium falciparum K1; format: toxicity; conditions: read-out: Ratio IC50; procedure, shortened: as §2
CCRF-CEM [6] = experiment: Antileukemic activity against human CCRF-CEM cells after 24 to 48 hrs by resazurin dye based fluorescence assay; format: functional, cell-based
Procedure, shortened: (§3)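 Leukemia cells treated with compounds across 0.001 to 100 μM, doxorubicin as reference drug; viability read by resazurin assay. Values are means with standard deviation of three independent experiments, each with six parallel measurements.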

ADR5000 cell line [7] = experiment: Antileukemic activity against human CEM/ADR5000 cells after 24 to 48 hrs by resazurin dye based fluorescence assay; format: functional, cell-based; procedure, shortened: as §3
[8] = Resistance index, ratio of IC50 for human CEM/ADR5000 cells to IC50 for human CCRF-CEM cells; format: functional
Procedure, shortened: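 Degree of resistance calculated as IC50 for CEM/ADR5000 divided by IC50 for CCRF-CEM; IC50s from resazurin viability assay after treatment at 0.001 to 100 μM, three independent experiments of six parallels each.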

Plasmodium falciparum [9] = experiment: Antiplasmodial activity against Plasmodium falciparum NF54; format: functional, organism-based; procedure, shortened: as §1
CCRF-CEM [10] = experiment: Antileukemic activity against human CCRF-CEM cells assessed as reduction in cell viability at 0.001 to 100 uM after 24 to 48 hrs by resazurin dye based fluorescence assay relative to control
ADR5000 cell line [11] = experiment: Antileukemic activity against human CEM/ADR5000 cells assessed as reduction in cell viability at 0.001 to 100 uM after 24 to 48 hrs by resazurin dye based fluorescence assay relative to control

Structure (SMILES)	IC50 (Plasmodium falciparum [1])	IC50 (Plasmodium falciparum [2])	IC50 (Trypanosoma cruzi)	IC50 [3]	IC50 (Leishmania donovani)	IC50 (L6)	selectivity ratio [4]	selectivity ratio [5]	Activity (Plasmodium falciparum [1])	Activity (Plasmodium falciparum [2])	Activity (Trypanosoma cruzi)	Activity [3]	Activity (Leishmania donovani)	also measured
COc1cc(O)c(-c2cc(-c3c(C)cc(O)c4c(OC)ccc(-c5c(O)cc(OC)c6c5C[C@@H](C)N[C@@H]6C)c34)c(O)c3c(OC)cc(C)cc23)c2c1[C@H](C)N[C@H](C)C2	0.047 µM	0.064 µM	41.8 µM	1.8 µM	> 100 µM	15.9 µM	339	249	–	–	–	–	–	IC50 (CCRF-CEM [6]): 1.5 µM; IC50 (ADR5000 cell line [7]): 27.7 µM; Ratio IC50 [8]: 18.5
COc1cc(C)cc2c(-c3c(O)cc(O)c4c3C[C@@H](C)N[C@H]4C)ccc(O)c12	9.94 µM	12.9 µM	237 µM	15.3 µM	26.4 µM	79.1 µM	7.95	6.13	–	–	–	–	–	–
O=C(Cn1ccnc1[N+](=O)[O-])NCc1ccccc1 [BENZNIDAZOLE]	–	–	3.56 µM	–	–	–	–	–	–	–	–	–	–	–
COc1cc(O)c2c(c1)C[C@H](C)N=C2C	–	–	–	–	–	–	–	–	inactive	inactive	inactive	inactive	inactive	–
COc1cc(C)cc2c(-c3c(O)cc(O)c4c3C[C@@H](C)N[C@@H]4C)ccc(O)c12 [KORUPENSAMINE A]	–	–	–	–	–	–	–	–	–	–	–	–	–	IC50 (Plasmodium falciparum [9]): 0.82 µM
COc1cc(OC)c(-c2ccc(O)c3c(OC)cc(C)cc23)c2c1C(C)=N[C@@H](C)C2	2.69 µM	1.06 µM	43.4 µM	1.46 µM	13.4 µM	101 µM	37.5	95.3	–	–	–	–	–	Activity (CCRF-CEM [10]): <20%; Activity (ADR5000 cell line [11]): <20%
COc1cc(O)c(-c2cc(-c3c(C)cc(O)c4c(OC)ccc(-c5c(O)cc(OC)c6c5C[C@@H](C)N[C@@H]6C)c34)c(O)c3c(OC)cc(C)cc23)c2c1[C@@H](C)N[C@H](C)C2	0.13 µM	–	–	–	–	–	–	–	–	–	–	–	–	IC50 (CCRF-CEM [6]): 7.4 µM; IC50 (ADR5000 cell line [7]): 23.9 µM; Ratio IC50 [8]: 3.2
COc1cc(O)cc2c1C(C)=N[C@@H](C)C2	–	–	–	–	–	–	–	–	inactive	inactive	inactive	inactive	inactive	–
COc1cc([C@@H]2c3cc4c(cc3[C@H](O)[C@H]3COC(=O)[C@H]23)OCO4)cc(OC)c1OC [PODOFILOX]	–	–	–	–	–	0.041 µM	–	–	–	–	–	–	–	–
COc1cc(O)c2c(c1)C[C@H](C)N[C@@H]2C	–	–	–	–	–	–	–	–	inactive	inactive	inactive	inactive	inactive	–
COc1cc(O)c2c(c1)C[C@H](C)N[C@H]2C	–	–	–	–	–	–	–	–	inactive	inactive	inactive	inactive	inactive	–
COc1cc(O)c(-c2ccc(OC)c3c(O)cc(C)c(-c4cc(-c5c(O)cc(OC)c6c5C[C@@H](C)N[C@H]6C)c5cc(C)cc(OC)c5c4O)c23)c2c1C(C)=N[C@H](C)C2	0.337 µM	0.126 µM	–	4.1 µM	> 100 µM	8.87 µM	26.3	70.4	–	–	–	–	–	IC50 (CCRF-CEM [6]): 2.96 µM; IC50 (ADR5000 cell line [7]): 19 µM; Ratio IC50 [8]: 6.4
COc1cc(OC)c2c(c1-c1ccc(O)c3c(OC)cc(C)cc13)C[C@H](C)N[C@H]2C [ANCISTROEALAINE B]	1.74 µM	0.76 µM	32.5 µM	3.85 µM	37.9 µM	77.8 µM	44.7	102	–	–	–	–	–	–
